87 compounds from PubChem BioAssay AID624466 (The Scripps Research Institute Molecular Screening Center, 2012) can be followed below.

The whole screen tested about 360,000 compounds, of which about 5,400 (1.5%) were called active. For the sample, actives were picked, then their nearest neighbours and some compounds at random. A number with no mark means an inactive call.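 Rule for the calls: active = inhibition above a per-plate cutoff, the mean inhibition of test compounds on that plate plus 3 SD (cut at about 49% in these data); inactive = the rest.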

Sequence of Trace amine-associated receptor 1 (Homo sapiens) (Q96RJ0 whole entry, looked up): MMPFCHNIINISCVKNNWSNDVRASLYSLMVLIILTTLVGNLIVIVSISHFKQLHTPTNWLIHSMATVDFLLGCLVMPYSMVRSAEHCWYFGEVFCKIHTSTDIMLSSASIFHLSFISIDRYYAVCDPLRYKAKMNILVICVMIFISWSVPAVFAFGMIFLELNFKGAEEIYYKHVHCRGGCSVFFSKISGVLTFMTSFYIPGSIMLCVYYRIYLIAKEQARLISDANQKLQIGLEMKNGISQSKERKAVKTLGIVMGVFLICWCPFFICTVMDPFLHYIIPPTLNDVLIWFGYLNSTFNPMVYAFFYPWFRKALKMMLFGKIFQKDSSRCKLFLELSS

The experiment has as its target Trace amine-associated receptor 1 (Homo sapiens) (UniProt Q96RJ0). Put plainly: human TAAR1 antagonists, primary screen, Fluo-8 calcium fluorescence, CHO RD-HGA16 cells (AID 624466).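 Note: 0% = DMSO plus EC80 beta-PEA response and 100% = DMSO alone without agonist.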 Conditions: CHO RD-HGA16 TAAR1, Fluo-8 calcium fluorescence, antagonist; at 3 µM; active compounds read high. The gist of the method: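 Assay system: RD-HGA16 CHO cells with stable hTAAR1 and Gα16 / Reagent: EC80 β-phenethylamine stimulus / Doses: 3 µM, single point / Timing: dye loading 75 min at 37 °C, then 30 min room temperature / Measured by: Fluo-8 intracellular calcium dye fluorescence, real-time kinetic reads / Controls: vehicle wells and EC80 agonist wells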
`Cc1ccc(C2NC(C(=O)O)CS2)cc1` (configuration not stated): the inhibition (as a rule, the relative decrease from the control value, in per cent) was -13.1%.

In the case of `CCOC(=O)N1CCC(=NNC(N)=O)CC1`, the inhibition was 5.25%. With `O=c1oc2ccccc2c(=O)c2ccccc12` the figure was 3.02%; with `CC(c1ccccc1)n1c(NCCCn2ccnc2)nc2c1c(=O)[nH]c(=O)n2C` (configuration not stated), 10.8%.

On to `Cc1nc2nc(SCC(=O)c3ccccc3)[nH]c2cc1Br`, for which the inhibition is -5.84%. With `Cc1ccc(CNC(=O)CCNS(=O)(=O)c2ccc(Br)s2)cc1` the figure was 5.04%; with `COc1ccc(C(=O)N(C)Cc2ccc(OC)c(OC)c2OC)cc1S(=O)(=O)N1CCOCC1`, -9.36%. With `CCOC(=O)C1C(c2ccc(OC)c(OC)c2)c2c([nH][nH]c2=O)CC1(C)O` (configuration not stated) the figure was 56.8% (active); with `COC(=O)C1=C(C)NC(=S)NC1c1ccc(OC)cc1` (configuration not stated), -22.6%.

For `Cc1ccc2cc(C)c(N3CCC(C)CC3)nc2c1`, the inhibition was -22.1%. On to `CC(=O)Nc1ccc(NC(=O)C(C)OC(=O)c2ccccc2C(=O)c2ccc(Cl)c([N+](=O)[O-])c2)cc1` (configuration not stated), for which the inhibition is 13.5%.

Take `C[C@H](NC(=O)[C@@H]1CCCN1C(=O)[C@@H]1CCCN1C(=O)c1ccccc1)c1ccccc1`: the inhibition is 2.01%. On to `CN(C)C(=O)N1CCN(C(=O)[C@@H](Cc2ccccc2)NC(=O)[C@H]2O[C@@H](n3ccc(N)nc3=O)[C@H](O)[C@@H]2O)CC1`, for which the inhibition was -11.3%.

For `Cc1cccc(NC(=O)c2ccc(COc3ccccc3[N+](=O)[O-])o2)n1`, the inhibition is 51.5% (active). As to `Cc1c(C(=O)Nc2cccc(S(=O)(=O)N3CCOCC3)c2)oc2ccccc12`, the inhibition was 13.3%. With `CC(C)n1ncc2c(C(=O)NCc3ccccc3CN(C)C)cc(C3CC3)nc21` the figure was -19.6%. For `CCn1cc(/C=C2/SC(=S)NC2=O)c(C)n1`, the inhibition is -4.35%. With `COc1ccc(C(=O)NNC(=S)NC(=O)c2ccccc2)cc1` the figure was 66.3% (active); with `CC(=O)C1=C(C)N(Cc2ccc(Cl)cc2)C(=S)NC1c1ccc(F)cc1` (configuration not stated), 28.2%; with `O=C(Nc1ccc(Cl)cc1)c1cccc(OC(=S)N2CCOCC2)c1`, -20.4%.

As for `CNC(=O)c1[nH]cnc1C(=O)N[C@@H](CC(C)C)C(=O)OCc1ccccc1`, the inhibition was 23.5%.

As for `Nc1nc2c(Br)ccc(Br)c2cc1C(=O)NCCc1ccccc1`, the inhibition was -14%. With `CC/C(=N/Nc1ccccc1)c1cnnc(SC)n1` the figure was 74.9% (active). With `COC(=O)c1cc2c(c3c4ccccc4n(S(=O)(=O)c4cccc(C)c4)c13)C(=O)N(Cc1ccccc1)C2` the figure was -30.3%; with `Cc1cc(NC(=O)COC(=O)c2ccc(F)c(S(=O)(=O)N3CCOCC3)c2)no1`, -19.8%. With `CC[C@@H]1CCCCc2ccccc2[C@@H](C(=O)C[C@H](O)CC(C)=O)OC1=O` the figure was 13.4%; with `COc1ccc(OC)c(Nc2nc3ccccc3n3cnnc23)c1`, -3.9%. Regarding `Cc1ccc(N2CC(C(=O)N3CCC4(CC3)CC(=O)c3ccccc3O4)CC2=O)cc1C` (configuration not stated), the inhibition was -12.3%. With `COc1cc(OC)cc(-c2sc3ccc(OC)cc3c2-c2ccc3cc[nH]c3c2)c1` the figure was -5.68%; with `CC(=N\NC(=O)c1cc(Br)ccc1O)/C(=N/O)C(=O)Nc1ccccc1`, -8.22%; with `CC(C)NC(=O)N1Cc2cc(C(=O)NCC(F)(F)F)nc(-c3cccc(-c4cc5ccccc5o4)c3)c2[C@@H]1CCO`, 51.9% (active).

For the compound `COC(=O)c1cc(OC)c(OC)cc1NC(=O)CSc1ccc(C)cc1`, the inhibition is -0.75%. With `CCC(c1nnnn1-c1ccc2c(c1)OCCO2)N1CCN(c2ccc(C(F)(F)F)cn2)CC1` (configuration not stated) the figure was 24.4%; with `COc1ccc(Nc2ncc(C(=O)N3CCN(c4ccccc4OC)CC3)c3ccccc23)cc1`, 49.5% (active). With `O=S1(=O)CCO[C@H]2Cc3ccccc3[C@H]2N1Cc1ccccc1` the figure was 9.98%; with `Cc1ccc(CC2(C)C(=O)Nc3ccc(OC(F)(F)F)cc32)cc1` (configuration not stated), -5.18%; with `COc1ccccc1CNC(=O)C1CCCN(S(=O)(=O)c2cccc3cccnc23)C1` (configuration not stated), -10.9%.

For the compound `CN(C(=O)CN(CCO)CC(=O)N(C)C(C)(C)Cc1ccccc1)C(C)(C)Cc1ccccc1`, the inhibition is 86.5% (active).

On to `O=C(CNC(c1ccccc1)c1ccccc1)Nc1ccc(F)cc1`, for which the inhibition is -11.9%.

Consider `Fc1ccc(Cn2nnnc2C(c2cccs2)N2CCCCCC2)cc1` (configuration not stated), for which the inhibition is 50% (active). Turning to `O=C1c2ccccc2S(=O)(=O)N1CC(O)Cn1c2ccccc2c2ccccc21` (configuration not stated), the inhibition is 62.3% (active). With `CC(=O)Nc1ccccc1OC(C)C(=O)N1CCC(C)CC1` (configuration not stated) the figure was -3.93%; with `COc1cccc(CC2(CO)CCN(Cc3cnc(-c4cccc(C)c4)nc3)CC2)c1`, 5.01%; with `O=C(NCCN1CCOCC1)[C@H](Cc1ccccc1)N1C(=O)c2ccccc2C1=O`, -8.4%. With `CCN1C(=O)N[C@@H]2C[C@H](C(=O)N3CCCC3)[C@H](C)[C@H](c3ccccc3)C[C@@H]21` the figure was 6%. With `O=C(COC(=O)C12CC3CC(CC(O)(C3)C1)C2)NC12CC3CC(CC(C3)C1)C2` the figure was -12.3%; with `CCOc1ccc(CCN2C(=O)C(=O)N([C@@H](Cc3ccc(O)cc3)CN3CCC[C@H]3CN3C(=O)C(=O)NC[C@@H]3CC(C)C)C[C@@H]2Cc2ccccc2)cc1`, -8.01%. For the compound `O=C(Cc1ccccc1)Nc1c(Cl)ccc2nsnc12`, the inhibition is 3.32%. Consider `O=C(Nc1ccc(S(=O)(=O)N2CCCCCC2)cc1)c1c(F)cccc1F`, for which the inhibition was -11.6%. As to `COc1cccc(NC(=O)Nc2ccc(F)cc2)c1`, the inhibition is 14.5%.

Regarding `Cc1cccc(NC(=O)CN2CCN(CC(=O)NCC3(N4CCCCC4)CCCCC3)CC2)c1C`, the inhibition is -28.3%. As for `CN1CCN(c2ccc3c(c2)OC[C@H](Cc2ccccc2)NS3(=O)=O)CC1`, the inhibition is -0.38%. With `CCCCCCCC[n+]1cccc(C(=O)N2c3c(nc(N)[nH]c3=O)NC(C)C2C)c1` (configuration not stated) the figure was -7.7%; with `CCOC(=O)C1CSCCS(=O)(=O)N1Cc1ccc(Cl)cc1` (configuration not stated), -2.26%. Consider `O=c1onc(-c2c(F)cccc2F)n1-c1ccccc1Cl`, for which the inhibition was 4.53%. With `Cc1ccc(S(=O)(=O)N2CCCC2C(=O)NCc2ccco2)cc1` (configuration not stated) the figure was -5.82%. With `O=C(NCc1ccc(F)cc1F)[C@@H]1CCCN1C(=O)[C@@H]1CCCN1C(=O)c1cccc(Cl)c1` the figure was -26.2%. With `CCOc1ncccc1C(=O)OCC(=O)Nc1cccc(S(=O)(=O)N2CCCCCC2)c1` the figure was 63.8% (active). In the case of `NCCCNC(=S)NCCCN(Cc1ccc(Cl)cc1)c1ccc(Br)cn1`, the inhibition was 0.12%. With `CC(C)CNc1cccc2c1S(=O)(=O)N[C@H](CC(C)C)CO2` the figure was -8.78%. Turning to `CC(C)CNc1cccc2c1S(=O)(=O)N[C@H](C)CO2`, the inhibition was 9.62%. As to `CC[C@@H]1CC2=C(C(=O)OC(C)(C)O2)[C@@H](CC)O1`, the inhibition was 7.78%. With `S=C(NCc1ccco1)Nc1ccc2c(c1)OCCO2` the figure was -13.5%; with `COC(=O)c1ccc2nc(-c3cccc(Br)c3)c(Cc3ccccc3C(F)(F)F)n2c1`, -12.6%. With `Nc1ncnc2c1ncn2C1OC(CO)CC1O` (configuration not stated) the figure was -14.9%. With `COc1cc(OC)cc(C(=O)OCC(=O)Nc2sccc2C(N)=O)c1` the figure was 63% (active).

Regarding `O=C(NCCc1ccc(Cl)cc1)C1CCCN1C(=O)NCc1ccccc1` (configuration not stated), the inhibition is -9.56%. With `O=C(Nc1cccc(F)c1)c1coc(=O)c(Br)c1` the figure was -5.62%; with `FC(F)Oc1ccc(NC(=S)NCc2ccco2)cc1Cl`, 36.8%. For `Cc1cc(OCCOc2cccc3cccnc23)c(C)cc1Cl`, the inhibition is -4.44%. Turning to `Cc1ccc(S(=O)(=O)N(c2cccc(C)c2)C2CCS(=O)(=O)C2)cc1` (configuration not stated), the inhibition was -4.68%. With `COc1ccc(C2=NOC(Cn3nc(C(=O)NCc4ccc5c(c4)OCO5)cc3-c3ccccc3)C2)cc1` (configuration not stated) the figure was 59.7% (active); with `NC(=O)C1=C[C@@H](c2csc3ccccc23)C[C@@H](OCc2ccc(CO)cc2)O1`, 17.2%; with `CCOC(=O)C1CCCN(C(=O)c2cccc(S(=O)(=O)N3CCOCC3)c2)C1` (configuration not stated), -16.4%. With `Cc1onc(-c2ccccc2)c1-c1nnc(COC(=O)c2ccc(N(C)C)cc2)o1` the figure was 73.5% (active). On to `COC(=O)C1=C(C)N(Cc2ccc(C(F)(F)F)cc2)C(=NCc2ccccc2)NC1c1ccccc1C(F)(F)F` (configuration not stated), for which the inhibition was -9.36%. For `CCCCNC(=O)C[C@@H]1C[C@@]2(C(=O)OCC)CCC=C2N(Cc2cccc3ccccc23)C1=O`, the inhibition is -3.28%. With `O=C1[C@H]2[C@@H](c3ccc(C(F)(F)F)cc3)N[C@]3(CCCN(Cc4ccc(Br)cc4)C3=O)[C@H]2C(=O)N1Cc1ccccc1` the figure was -23.7%. With `c1ccc(C2CNCc3c2ccc2ccccc32)cc1` (configuration not stated) the figure was 81.3% (active); with `O=C1c2ccccc2C(=O)N1CCC#Cc1ccc2cc(C3(O)CCCCC3)oc(=O)c2c1`, 75.1% (active). Turning to `CCOc1ccccc1NC(=S)NC(=O)CCc1ccccc1`, the inhibition is -0.27%. With `CCOc1ccc(NC(=O)[C@H](C)NC(=O)C2CC(=O)N(c3ccc(OC)cc3)C2)cc1` (some centres not stated) the figure was -34.6%; with `O=C(Nc1ccccc1N1CCOCC1)c1ccc(OCc2cscn2)cc1`, 29.3%. With `COc1ccc(-c2cc(C(=O)Nc3ccccc3O)c3ccccc3n2)cc1` the figure was 86.9% (active); with `COc1ccccc1C(=O)Nc1ccc(Nc2ccccc2)cc1`, 1.01%; with `COc1ccccc1CNC(=O)c1ccc(CS(=O)(=O)c2ccccc2)o1`, 26.5%. With `CCCOc1ccc(F)cc1-c1cc(C(=O)NCc2ccc(F)cc2)[nH]n1` the figure was 53.6% (active).
